From ChEMBL document CHEMBL1641436, “Synthesis of sugar-amino acid-nucleosides as potential glycosyltransferase inhibitors” (Bioorg Med Chem, 2011)

Each compound was assayed against T1, Galactofuranosyltransferase GlfT2 (Mycobacterium tuberculosis, UniProt O53585) (assay: Inhibition of Mycobacterium tuberculosis GIFT2 at pH7.6 by spectrophotometric assay).
T1 sequence (O53585 whole entry): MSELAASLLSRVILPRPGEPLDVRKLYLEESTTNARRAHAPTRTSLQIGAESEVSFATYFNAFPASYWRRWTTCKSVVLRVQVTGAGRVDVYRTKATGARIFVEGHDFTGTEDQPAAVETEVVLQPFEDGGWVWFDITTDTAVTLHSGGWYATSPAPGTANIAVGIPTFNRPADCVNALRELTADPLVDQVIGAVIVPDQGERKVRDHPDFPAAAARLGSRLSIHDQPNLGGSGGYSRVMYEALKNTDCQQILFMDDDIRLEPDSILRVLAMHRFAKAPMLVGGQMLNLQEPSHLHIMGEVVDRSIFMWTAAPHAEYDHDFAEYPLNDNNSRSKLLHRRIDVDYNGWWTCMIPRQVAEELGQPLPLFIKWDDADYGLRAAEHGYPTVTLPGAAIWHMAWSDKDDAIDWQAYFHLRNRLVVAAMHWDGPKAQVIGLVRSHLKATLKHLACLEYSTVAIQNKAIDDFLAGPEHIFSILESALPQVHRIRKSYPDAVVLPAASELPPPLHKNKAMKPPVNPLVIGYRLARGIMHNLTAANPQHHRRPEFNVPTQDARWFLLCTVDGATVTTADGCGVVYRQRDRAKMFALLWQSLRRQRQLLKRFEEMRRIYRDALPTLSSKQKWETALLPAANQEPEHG
Work on `O=C(C[C@H]1O[C@H](CO)[C@H](O)[C@H](O)[C@H]1O)N[C@@H](Cc1cnc[nH]1)C(=O)NC[C@H]1O[C@@H](n2ccc(=O)[nH]c2=O)[C@H](O)[C@@H]1O` yielded an IC50 of 332 µM.

Each compound was assayed against T2, Galactofuranosyltransferase GlfT2 (Mycobacterium tuberculosis) (UniProt O53585) (assay: Inhibition of Mycobacterium tuberculosis GIFT2 at 4 mM at pH7.6 by spectrophotometric assay).
T2 sequence (whole entry): T1 sequence (O53585 whole entry)
Procedure, shortened: (§1)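 Coupled PK/LDH spectrophotometric assay of GlfT2. Mix contained 100 mM MOPS pH 7.6, 50 mM KCl, 20 mM MgCl2, 1.1 mM NADH, 3.5 mM PEP, 3.75 U PK and 16.8 U LDH, with β-D-Galf-(1→5)-β-D-Galf-(1→6)-β-D-Galf-octyl as acceptor. Diluted GlfT2 was added to start the reaction at 37 °C, with A340 read every 10–15 s. Closest duplicate velocities were blank-corrected and expressed as % of mean control.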
With `O=C1CCN([C@@H]2O[C@H](CNC(=O)[C@H](Cc3cnc[nH]3)NC(=O)C[C@H]3O[C@H](CO)[C@H](O)[C@H](O)[C@H]3O)[C@@H](O)[C@H]2O)C(=O)N1` the inhibition was 18%.
Compound `O=C(C[C@H]1O[C@H](CO)[C@H](O)[C@H](O)[C@H]1O)N[C@@H](Cc1cnc[nH]1)C(=O)NC[C@H]1O[C@@H](n2ccc(=O)[nH]c2=O)[C@H](O)[C@@H]1O` has an inhibition of 79%.
`O=C1CCN([C@@H]2O[C@H](CNC(=O)[C@H](Cc3c[nH]c4ccccc34)NC(=O)C[C@H]3O[C@H](CO)[C@H](O)[C@H](O)[C@H]3O)[C@@H](O)[C@H]2O)C(=O)N1` gave an inhibition of 53%.
`O=C(C[C@H]1O[C@H](CO)[C@H](O)[C@H](O)[C@H]1O)N[C@@H](Cc1c[nH]c2ccccc12)C(=O)NC[C@H]1O[C@@H](n2ccc(=O)[nH]c2=O)[C@H](O)[C@@H]1O` gave an inhibition of 75%.
With `NC(=O)CC[C@H](NC(=O)C[C@H]1O[C@H](CO)[C@H](O)[C@H](O)[C@H]1O)C(=O)NC[C@H]1O[C@@H](N2CCC(=O)NC2=O)[C@H](O)[C@@H]1O` the inhibition was < 10%.
`NC(=O)CC[C@H](NC(=O)C[C@H]1O[C@H](CO)[C@H](O)[C@H](O)[C@H]1O)C(=O)NC[C@H]1O[C@@H](n2ccc(=O)[nH]c2=O)[C@H](O)[C@@H]1O` was tested, and the inhibition was < 10%.

The compounds below were run against T2, Galactofuranosyltransferase GlfT2 (Mycobacterium tuberculosis) (assay: Inhibition of Mycobacterium tuberculosis GIFT2 at 2 mM at pH7.6 by spectrophotometric assay).
Procedure, shortened: as §1
For `O=C1CCN([C@@H]2O[C@H](CNC(=O)[C@H](Cc3c[nH]c4ccccc34)NC(=O)C[C@H]3O[C@@H](CO)[C@H](O)[C@H]3O)[C@@H](O)[C@H]2O)C(=O)N1`, the inhibition was < 10%.
In the case of `O=C(C[C@@H]1O[C@@H](CO)[C@H](O)[C@H]1O)N[C@@H](Cc1c[nH]c2ccccc12)C(=O)NC[C@H]1O[C@@H](n2ccc(=O)[nH]c2=O)[C@H](O)[C@@H]1O`, the inhibition is reported as < 10%.
Compound `O=C(C[C@H]1O[C@@H](CO)[C@H](O)[C@H]1O)N[C@@H](Cc1c[nH]c2ccccc12)C(=O)NC[C@H]1O[C@@H](n2ccc(=O)[nH]c2=O)[C@H](O)[C@@H]1O` has an inhibition of 30%.
With `O=C1CCN([C@@H]2O[C@H](CNC(=O)[C@H](Cc3c[nH]c4ccccc34)NC(=O)C[C@@H]3O[C@@H](CO)[C@H](O)[C@H]3O)[C@@H](O)[C@H]2O)C(=O)N1` the inhibition was < 10%.
With `O=C1CCN([C@@H]2O[C@H](CNC(=O)[C@H](Cc3cnc[nH]3)NC(=O)C[C@H]3O[C@@H](CO)[C@H](O)[C@H]3O)[C@@H](O)[C@H]2O)C(=O)N1` the inhibition was < 10%.
Work on `O=C(C[C@@H]1O[C@@H](CO)[C@H](O)[C@H]1O)N[C@@H](Cc1cnc[nH]1)C(=O)NC[C@H]1O[C@@H](n2ccc(=O)[nH]c2=O)[C@H](O)[C@@H]1O` yielded an inhibition of 14%.
For `O=C1CCN([C@@H]2O[C@H](CNC(=O)[C@H](Cc3cnc[nH]3)NC(=O)C[C@@H]3O[C@@H](CO)[C@H](O)[C@H]3O)[C@@H](O)[C@H]2O)C(=O)N1`, the inhibition was < 10%.
`O=C(C[C@H]1O[C@@H](CO)[C@H](O)[C@H]1O)N[C@@H](Cc1cnc[nH]1)C(=O)NC[C@H]1O[C@@H](n2ccc(=O)[nH]c2=O)[C@H](O)[C@@H]1O` showed an inhibition of 37%.
